These results are taken from ChEMBL document CHEMBL1255259, “Phosphorothioate-modified oligodeoxynucleotides inhibit human cytomegalovirus replication by blocking virus entry” (Antimicrob Agents Chemother, 2008).

The nature of data set [1]: Cytotoxicity against HELF assessed as cell viability by MTT assay after 6 days at <=10 uM. The format is cell-based. The following applies: human, 144 h. A digest of the protocol: (§1)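 HELF exposed to rising ODN concentrations (up to 10 μM) for 6 days; viable cells measured by MTT. CC50 taken as concentration that cuts viability to 50%.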
(Tetrazolium dyes change colour on reduction, which living cells bring about.)

Data set [2] has as its system Human betaherpesvirus 5. Description: Antimicrobial activity against Human cytomegalovirus AD169 infected in 1 uM compound pretreated HELF assessed as inhibition of viral replication measured after 6 days post-infection. The format is functional, organism-based. In short, it runs like this:
(§2)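 HELF pretreated with ODN 1 h before infection with HCMV AD169 (MOI 1); ODN kept in medium after 2 h adsorption at 37°C. At 6 days p.i., cells plus supernatants sonicated and titrated by plaque assay on HELF; plaques counted microscopically, expressed as PFU/ml (log10) or % of control. IC50/IC90 by linear regression; duplicate wells, three independent experiments, means ± SD.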

Data set [3] relates to Human alphaherpesvirus 1. Description: Antimicrobial activity against Human herpesvirus 1 infected in compound pretreated HELF assessed as inhibition of viral replication at 1 uM. It counts as functional, organism-based. In short, it runs like this: (§3)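 HELF pretreated with ODN (0.1 or 1 μM) 1 h before infection with a clinical HSV-1 isolate at MOI 0.1; ODN kept in medium after 2 h adsorption. Harvest at 48 h p.i., sonication, plaque titration on Vero cells. Means ± SD of three independent experiments.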

Data set [4] has as its system Human alphaherpesvirus 1. As to the kind of experiment: Antimicrobial activity against Human herpesvirus 1 infected in compound pretreated HELF assessed as inhibition of viral replication at 0.1 uM. It counts as functional, organism-based. In short, it runs like this: as §3
Data set [5] concerns Human betaherpesvirus 5. As to the kind of experiment: Antimicrobial activity against Human cytomegalovirus AD169 infected in 0.1 uM compound pretreated HELF assessed as inhibition of viral replication measured after 6 days post-infection. The format is functional, organism-based. In short, it runs like this:
as §2

In data set [6] the test system is Human betaherpesvirus 5. Description: Antimicrobial activity against 0.1 uM compound pretreated Human cytomegalovirus AD169 infected in HELF assessed as reduction in viral titer 37 degC. It counts as functional, organism-based. A digest of the protocol:
(§4)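 HCMV AD169 (10^4 PFU) incubated with ODN at 0.1 μM at 4 or 37°C for various times; samples then diluted to bring ODN below an antivirally active level; residual infectivity titrated by plaque assay on HELF. Means ± SD of three independent experiments.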

Data set [7] in a line: Cytotoxicity against HELF assessed as cell viability after 6 days by MTT assay. The format is cell-based. The following applies: human, HELF cells. In short, it runs like this:
as §1

Data set [8] has as its system Human betaherpesvirus 5. Description: Antimicrobial activity against Human cytomegalovirus AD169 infected in HELF assessed as inhibition of viral replication at 1 uM measured after 6 days post-infection. The format is functional, organism-based.
The test system of data set [9] is Human betaherpesvirus 5. Description: Antimicrobial activity against Human cytomegalovirus AD169 infected in HELF assessed as inhibition of viral replication at 0.1 uM measured after 6 days post-infection. The format is functional, organism-based.
Data set [10] relates to Human betaherpesvirus 5. As to the kind of experiment: Antimicrobial activity against Human cytomegalovirus AD169 infected in compound pretreated HELF assessed as inhibition of viral replication measured after 6 days post-infection. The format is functional, organism-based. The following applies: Human betaherpesvirus 5, AD169, HELF. In short, it runs like this: as §2
Data set [11] concerns Human betaherpesvirus 5. As to the kind of experiment: Antimicrobial activity against 0.1 uM compound pretreated Human cytomegalovirus AD169 infected in HELF assessed as reduction in viral titer at 4 degC. The format is functional, organism-based. In short, it runs like this: as §4

Calls of active or inactive are those of the source. No cut-off for these calls is given here. Some results are limits rather than exact numbers.

Turning to `Cc1cn([C@H]2C[C@H](OP(O)(O)=S)[C@@H](COP(O)(=S)O[C@H]3C[C@H](n4cc(C)c(=O)[nH]c4=O)O[C@@H]3COP(O)(=S)O[C@H]3[C@@H](O)[C@H](n4cnc5c(=O)[nH]c(N)nc54)O[C@@H]3COP(O)(=S)O[C@H]3[C@@H](O)[C@H](n4ccc(N)nc4=O)O[C@@H]3COP(O)(=S)O[C@H]3[C@@H](O)[C@H](n4cnc5c(N)ncnc54)O[C@@H]3COP(O)(=S)O[C@H]3[C@@H](O)[C@H](n4cnc5c(=O)[nH]c(N)nc54)O[C@@H]3COP(O)(=S)O[C@H]3C[C@H](n4cc(C)c(=O)[nH]c4=O)O[C@@H]3COP(O)(=S)O[C@H]3[C@@H](O)[C@H](n4ccc(N)nc4=O)O[C@@H]3COP(O)(=S)O[C@H]3[C@@H](O)[C@H](n4ccc(N)nc4=O)O[C@@H]3COP(O)(=S)O[C@H]3C[C@H](n4cc(C)c(=O)[nH]c4=O)O[C@@H]3COP(O)(=S)O[C@H]3C[C@H](n4cc(C)c(=O)[nH]c4=O)O[C@@H]3COP(O)(=S)O[C@H]3[C@@H](O)[C@H](n4cnc5c(=O)[nH]c(N)nc54)O[C@@H]3COP(O)(=S)O[C@H]3[C@@H](O)[C@H](n4ccc(N)nc4=O)O[C@@H]3COP(O)(=S)O[C@H]3[C@@H](O)[C@H](n4cnc5c(N)ncnc54)O[C@@H]3COP(O)(=S)O[C@H]3[C@@H](O)[C@H](n4cnc5c(=O)[nH]c(N)nc54)O[C@@H]3COP(O)(=S)O[C@H]3C[C@H](n4cc(C)c(=O)[nH]c4=O)O[C@@H]3COP(O)(=S)O[C@H]3[C@@H](O)[C@H](n4cnc5c(N)ncnc54)O[C@@H]3COP(O)(=S)O[C@H]3[C@@H](O)[C@H](n4ccc(N)nc4=O)O[C@@H]3COP(O)(=S)O[C@H]3[C@@H](O)[C@H](n4ccc(N)nc4=O)O[C@@H]3COP(O)(=S)O[C@H]3C[C@H](n4cc(C)c(=O)[nH]c4=O)O[C@@H]3CO)O2)c(=O)[nH]c1=O` (some centres not stated), the Activity result in data set [1] is “Non-toxic”. In addition, the inhibition entry in the data set with Human betaherpesvirus 5 [2] and in the data set on Human betaherpesvirus 5 [5] was “Active” each time. The inhibition result with Human alphaherpesvirus 1 [3], in the data set on Human alphaherpesvirus 1 [4], in the data set with Human betaherpesvirus 5 [6], in the data set on Human betaherpesvirus 5 [8], in the data set with Human betaherpesvirus 5 [9] and with Human betaherpesvirus 5 [11] was “inactive” in each case. Moreover, the CC50 – broadly, the concentration giving 50% cytotoxicity – at 144 h in [7] is over 10000 nM. For the same molecule, the IC50 (in general, the concentration that inhibits the measured activity by half) with Human betaherpesvirus 5 [10] worked out at 40 nM. For the same molecule, the IC90 (in general, the concentration needed for an effect of 90%) with Human betaherpesvirus 5 [10] was found to be 900 nM.

For the molecule `Cc1cn([C@H]2C[C@H](OP(=O)(O)O)[C@@H](COP(=O)(O)O[C@H]3C[C@H](n4cc(C)c(=O)[nH]c4=O)O[C@@H]3COP(=O)(O)O[C@H]3[C@@H](O)[C@H](n4cnc5c(=O)[nH]c(N)nc54)O[C@@H]3COP(=O)(O)O[C@H]3[C@@H](O)[C@H](n4ccc(N)nc4=O)O[C@@H]3COP(=O)(O)O[C@H]3C[C@H](n4cc(C)c(=O)[nH]c4=O)O[C@@H]3COP(=O)(O)O[C@H]3[C@@H](O)[C@H](n4cnc5c(=O)[nH]c(N)nc54)O[C@@H]3COP(=O)(O)O[C@H]3C[C@H](n4cc(C)c(=O)[nH]c4=O)O[C@@H]3COP(=O)(O)O[C@H]3C[C@H](n4cc(C)c(=O)[nH]c4=O)O[C@@H]3COP(=O)(O)O[C@H]3C[C@H](n4cc(C)c(=O)[nH]c4=O)O[C@@H]3COP(=O)(O)O[C@H]3C[C@H](n4cc(C)c(=O)[nH]c4=O)O[C@@H]3COP(=O)(O)O[C@H]3[C@@H](O)[C@H](n4cnc5c(=O)[nH]c(N)nc54)O[C@@H]3COP(=O)(O)O[C@H]3[C@@H](O)[C@H](n4ccc(N)nc4=O)O[C@@H]3COP(=O)(O)O[C@H]3C[C@H](n4cc(C)c(=O)[nH]c4=O)O[C@@H]3COP(=O)(O)O[C@H]3[C@@H](O)[C@H](n4cnc5c(=O)[nH]c(N)nc54)O[C@@H]3COP(=O)(O)O[C@H]3C[C@H](n4cc(C)c(=O)[nH]c4=O)O[C@@H]3COP(=O)(O)O[C@H]3C[C@H](n4cc(C)c(=O)[nH]c4=O)O[C@@H]3COP(=O)(O)O[C@H]3C[C@H](n4cc(C)c(=O)[nH]c4=O)O[C@@H]3COP(=O)(O)O[C@H]3C[C@H](n4cc(C)c(=O)[nH]c4=O)O[C@@H]3COP(=O)(O)O[C@H]3[C@@H](O)[C@H](n4cnc5c(=O)[nH]c(N)nc54)O[C@@H]3COP(=O)(O)O[C@H]3[C@@H](O)[C@H](n4ccc(N)nc4=O)O[C@@H]3COP(=O)(O)O[C@H]3C[C@H](n4cc(C)c(=O)[nH]c4=O)O[C@@H]3COP(=O)(O)O[C@H]3[C@@H](O)[C@H](n4cnc5c(=O)[nH]c(N)nc54)O[C@@H]3COP(=O)(O)O[C@H]3[C@@H](O)[C@H](n4ccc(N)nc4=O)O[C@@H]3COP(=O)(O)O[C@H]3C[C@H](n4cc(C)c(=O)[nH]c4=O)O[C@@H]3CO)O2)c(=O)[nH]c1=O`, in [1], the Activity entry is on record as “Non-toxic”. For the same molecule, the inhibition entry in the data set with Human betaherpesvirus 5 [2] and in the data set on Human betaherpesvirus 5 [5] was “Active” throughout. In addition, the inhibition result in the data set on Human betaherpesvirus 5 [6] and with Human betaherpesvirus 5 [11] was “inactive” throughout. Besides, the CC50 at 144 h in data set [7] was over 10000 nM. Further, the IC50 in the data set with Human betaherpesvirus 5 [10] is 3800 nM. Further, the IC90 with Human betaherpesvirus 5 [10] is over 10000 nM.

Regarding `Cc1cn([C@H]2C[C@H](OP(O)(O)=S)[C@@H](COP(O)(=S)O[C@H]3C[C@H](n4cc(C)c(=O)[nH]c4=O)O[C@@H]3COP(O)(=S)O[C@H]3[C@@H](O)[C@H](n4cnc5c(=O)[nH]c(N)nc54)O[C@@H]3COP(O)(=S)O[C@H]3[C@@H](O)[C@H](n4ccc(N)nc4=O)O[C@@H]3COP(O)(=S)O[C@H]3C[C@H](n4cc(C)c(=O)[nH]c4=O)O[C@@H]3COP(O)(=S)O[C@H]3[C@@H](O)[C@H](n4cnc5c(=O)[nH]c(N)nc54)O[C@@H]3COP(O)(=S)O[C@H]3C[C@H](n4cc(C)c(=O)[nH]c4=O)O[C@@H]3COP(O)(=S)O[C@H]3C[C@H](n4cc(C)c(=O)[nH]c4=O)O[C@@H]3COP(O)(=S)O[C@H]3C[C@H](n4cc(C)c(=O)[nH]c4=O)O[C@@H]3COP(O)(=S)O[C@H]3C[C@H](n4cc(C)c(=O)[nH]c4=O)O[C@@H]3COP(O)(=S)O[C@H]3[C@@H](O)[C@H](n4cnc5c(=O)[nH]c(N)nc54)O[C@@H]3COP(O)(=S)O[C@H]3[C@@H](O)[C@H](n4ccc(N)nc4=O)O[C@@H]3COP(O)(=S)O[C@H]3C[C@H](n4cc(C)c(=O)[nH]c4=O)O[C@@H]3COP(O)(=S)O[C@H]3[C@@H](O)[C@H](n4cnc5c(=O)[nH]c(N)nc54)O[C@@H]3COP(O)(=S)O[C@H]3[C@@H](O)[C@H](n4ccc(N)nc4=O)O[C@@H]3COP(O)(=S)O[C@H]3C[C@H](n4cc(C)c(=O)[nH]c4=O)O[C@@H]3COP(O)(=S)O[C@H]3C[C@H](n4cc(C)c(=O)[nH]c4=O)O[C@@H]3COP(O)(=S)O[C@H]3C[C@H](n4cc(C)c(=O)[nH]c4=O)O[C@@H]3COP(O)(=S)O[C@H]3[C@@H](O)[C@H](n4cnc5c(=O)[nH]c(N)nc54)O[C@@H]3COP(O)(=S)O[C@H]3[C@@H](O)[C@H](n4ccc(N)nc4=O)O[C@@H]3COP(O)(=S)O[C@H]3C[C@H](n4cc(C)c(=O)[nH]c4=O)O[C@@H]3COP(O)(=S)O[C@H]3[C@@H](O)[C@H](n4cnc5c(=O)[nH]c(N)nc54)O[C@@H]3COP(O)(=S)O[C@H]3[C@@H](O)[C@H](n4ccc(N)nc4=O)O[C@@H]3COP(O)(=S)O[C@H]3C[C@H](n4cc(C)c(=O)[nH]c4=O)O[C@@H]3CO)O2)c(=O)[nH]c1=O` (some centres not stated), the Activity result in [1] is given as “Non-toxic”. The inhibition result in the data set on Human betaherpesvirus 5 [2] and with Human betaherpesvirus 5 [5] was “Active” in each case. The inhibition result with Human alphaherpesvirus 1 [3], with Human alphaherpesvirus 1 [4], in the data set on Human betaherpesvirus 5 [6], with Human betaherpesvirus 5 [8], with Human betaherpesvirus 5 [9] and with Human betaherpesvirus 5 [11] was “inactive” throughout. Moreover, the 50% cytotoxic concentration (CC50) at 144 h in data set [7] is over 10000 nM. In addition, the IC50 in the data set with Human betaherpesvirus 5 [10] was 50 nM. In the data set with Human betaherpesvirus 5 [10], the IC90 turned out to be 800 nM.
